Reference: ChEMBL document CHEMBL1221309, “Synthesis of novel tetrahydroisoquinoline bronchodilators” (Bioorg Med Chem Lett, 2010)
Converted amounts (≈) assume the structure as drawn.

Assays:
Homo sapiens [1] = species: Homo sapiens; assay: Bronchorelaxant activity in human small airways assessed as remaining contraction at 10 uM relative to LTD4; format: functional
Outline: (§1)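 Isolated human small airways (inner diameter <2.0 mm) were mounted in a previously described apparatus and contracted with LTD4. The test item was added, usually at 10 μM and also at 1 μM. %RC is the contraction remaining with the test item, expressed against the maximum LTD4-evoked contraction without it.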

Homo sapiens [2] = species: Homo sapiens; assay: Bronchorelaxant activity in human small airways assessed as remaining contraction at 1 uM relative to LTD4; format: functional; outline: as §1
Homo sapiens [3] = species: Homo sapiens; assay: Bronchorelaxant activity in human small airways assessed as remaining contraction; format: functional; outline: as §1
[4] = Aqueous solubility of the compound; format: physicochemical
[5] = Lipophilicity log D of the compound at pH 7.4; format: physicochemical; conditions: buffer
Homo sapiens [6] = species: Homo sapiens; assay: Bronchorelaxant activity in human small airways assessed as remaining contraction at 10 uM relative to acetylcholine; format: functional
Outline: (§2)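 Isolated human small airways (inner diameter <2.0 mm) were contracted with acetylcholine, with histamine, or with a cocktail of LTD4, acetylcholine and histamine. Test item at 10 μM; relaxation of each induced contraction was recorded.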

Homo sapiens [7] = species: Homo sapiens; assay: Bronchorelaxant activity in human small airways assessed as remaining contraction at 10 uM relative to histamine; format: functional; outline: as §2
Homo sapiens [8] = species: Homo sapiens; assay: Bronchorelaxant activity in human small airways assessed as remaining contraction at 10 uM relative to acetylcholine and histamine combination; format: functional; outline: as §2

With `Cc1nc(C(F)(F)F)ccc1/C=C/C(=O)N1CCc2c(Cl)c(O)c(O)c(Cl)c2C1` the Activity (Homo sapiens [1]) was 9% and the Activity (Homo sapiens [2]) was 71%.

`O=C(CCCc1ccc(F)cn1)N1CCc2c(Cl)c(O)c(O)c(Cl)c2C1` gave an Activity (Homo sapiens [1]) of 25% and an Activity (Homo sapiens [2]) of 89%.

With `O=C(CCCc1ccc([N+](=O)[O-])cn1)N1CCc2c(Cl)c(O)c(O)c(Cl)c2C1` the Activity (Homo sapiens [1]) was 33% and the Activity (Homo sapiens [2]) was 74%.

`Cc1nc(C(F)(F)F)ncc1/C=C/C(=O)N1CCc2c(Cl)c(O)c(O)c(Cl)c2C1` gave an Activity (Homo sapiens [1]) of 18% and an Activity (Homo sapiens [2]) of 88%.

`O=C(CCCc1ccc(Cl)cn1)N1CCc2c(Cl)c(O)c(O)c(Cl)c2C1` showed an Activity (Homo sapiens [1]) of 15% and an Activity (Homo sapiens [2]) of 85%.

In the case of `O=C(/C=C/c1ccc(C(F)(F)F)nc1)N1CCc2c(c3c(c4c2CCO4)OCC3)C1`, the Activity (Homo sapiens [1]) is reported as 91%.

Compound `O=C(CCCc1ccc(C(F)(F)F)nc1)N1CCc2c(Cl)c(O)c(O)c(Cl)c2C1` has an Activity (Homo sapiens [1]) of 26% and an Activity (Homo sapiens [2]) of 93%.

For `O=C(CCCc1ncc(C(F)(F)F)cc1-c1ccccc1)N1CCc2c(Cl)c(O)c(O)c(Cl)c2C1`, the Activity (Homo sapiens [1]) was 38% and the Activity (Homo sapiens [2]) was 90%.

Compound `O=C(/C=C/c1ccccc1)N1CCc2c(Cl)c(O)c(O)c(Cl)c2C1` has an Activity (Homo sapiens [1]) of 41% and an Activity (Homo sapiens [2]) of 83%.

For `O=C(CCCc1ncc(C(F)(F)F)cc1C1CCCCC1)N1CCc2c(Cl)c(O)c(O)c(Cl)c2C1`, the Activity (Homo sapiens [1]) was 77%.

In the case of `O=C(CCCc1ncc(C(F)(F)F)cc1Cl)N1CCc2c(Cl)c(O)c(O)c(Cl)c2C1`, the Activity (Homo sapiens [1]) is reported as 5% and the Activity (Homo sapiens [2]) is reported as 61%.

Compound `O=C(/C=C/c1ccc(F)cn1)N1CCc2c(Cl)c(O)c(O)c(Cl)c2C1` has an Activity (Homo sapiens [1]) of 24%.

Work on `O=C(/C=C/c1cccnc1)N1CCc2c(Cl)c(O)c(O)c(Cl)c2C1` yielded an Activity (Homo sapiens [1]) of 44% and an Activity (Homo sapiens [2]) of 100%.

With `O=C(CCc1ccc(C(F)(F)F)nc1)N1CCc2c(F)c(O)c(O)c(F)c2C1` the Activity (Homo sapiens [1]) was 85%.

For `O=C(/C=C/c1ccc(C(F)(F)F)nc1)N1CCc2c(Cl)c(O)c(O)c(Cl)c2C1`, the Activity (Homo sapiens [1]) was 6% and the Activity (Homo sapiens [2]) was 87%.

`O=C(CCCc1ccc(C(F)(F)F)cn1)N1CCc2c(Cl)c(O)c(O)c(Cl)c2C1` showed an Activity (Homo sapiens [1]) of 19% and an Activity (Homo sapiens [2]) of 72%.

`O=C(CCc1ccc(C(F)(F)F)nc1)N1CCc2c(Cl)c(O)c(O)c(Cl)c2C1` gave an Activity (Homo sapiens [1]) of 29%.

Work on `O=C(CCCc1ccc(Cl)cc1)N1CCc2c(Cl)c(O)c(O)c(Cl)c2C1` yielded an Activity (Homo sapiens [1]) of 16% and an Activity (Homo sapiens [2]) of 80%.

With `O=C(/C=C/c1ccc(O)cc1)N1CCc2c(Cl)c(O)c(O)c(Cl)c2C1` the Activity (Homo sapiens [1]) was 32%.

Work on `Cc1cc(C(F)(F)F)cnc1CCCC(=O)N1CCc2c(Cl)c(O)c(O)c(Cl)c2C1` yielded an Activity (Homo sapiens [1]) of 7% and an Activity (Homo sapiens [2]) of 67%.

With `N#Cc1ccc(CCCC(=O)N2CCc3c(Cl)c(O)c(O)c(Cl)c3C2)nc1` the Activity (Homo sapiens [1]) was 34% and the Activity (Homo sapiens [2]) was 86%.

Compound `CS(=O)(=O)c1ccc(CCCC(=O)N2CCc3c(Cl)c(O)c(O)c(Cl)c3C2)nc1` has an Activity (Homo sapiens [1]) of 72% and an Activity (Homo sapiens [2]) of 99%.

In the case of `C/C(=C\C(=O)N1CCc2c(Cl)c(O)c(O)c(Cl)c2C1)c1ccc(C(F)(F)F)nc1`, the Activity (Homo sapiens [1]) is reported as 7%, the Activity (Homo sapiens [2]) is reported as 74% and the ED50 (Homo sapiens [3]) is reported as 2270 nM. The solubility [4] was 18 µM (≈ 8.05 µg/mL), the logD [5] was 3.5 and the Activity (Homo sapiens [6]) was 93%. It also gave an Activity (Homo sapiens [7]) of 97% and an Activity (Homo sapiens [8]) of 82%.

Work on `Cc1c(O)c(O)c(C)c2c1CCN(C(=O)/C=C/c1ccc(C(F)(F)F)nc1)C2` yielded an Activity (Homo sapiens [1]) of 75%.

`COc1ccc(CCCC(=O)N2CCc3c(Cl)c(O)c(O)c(Cl)c3C2)nc1` showed an Activity (Homo sapiens [1]) of 31% and an Activity (Homo sapiens [2]) of 96%.
